Screening results as filed in PubChem.
PKD1 inh: inhibitors of human PKD1 kinase. Q15139. PKD1 kinase fluorescence polarization assay. inhibition, % (concentration not given with the values). actives 0.056% (n = 200,000); in the data active = inhibition above about 50%
Target sequence (Q15139 whole entry, looked up): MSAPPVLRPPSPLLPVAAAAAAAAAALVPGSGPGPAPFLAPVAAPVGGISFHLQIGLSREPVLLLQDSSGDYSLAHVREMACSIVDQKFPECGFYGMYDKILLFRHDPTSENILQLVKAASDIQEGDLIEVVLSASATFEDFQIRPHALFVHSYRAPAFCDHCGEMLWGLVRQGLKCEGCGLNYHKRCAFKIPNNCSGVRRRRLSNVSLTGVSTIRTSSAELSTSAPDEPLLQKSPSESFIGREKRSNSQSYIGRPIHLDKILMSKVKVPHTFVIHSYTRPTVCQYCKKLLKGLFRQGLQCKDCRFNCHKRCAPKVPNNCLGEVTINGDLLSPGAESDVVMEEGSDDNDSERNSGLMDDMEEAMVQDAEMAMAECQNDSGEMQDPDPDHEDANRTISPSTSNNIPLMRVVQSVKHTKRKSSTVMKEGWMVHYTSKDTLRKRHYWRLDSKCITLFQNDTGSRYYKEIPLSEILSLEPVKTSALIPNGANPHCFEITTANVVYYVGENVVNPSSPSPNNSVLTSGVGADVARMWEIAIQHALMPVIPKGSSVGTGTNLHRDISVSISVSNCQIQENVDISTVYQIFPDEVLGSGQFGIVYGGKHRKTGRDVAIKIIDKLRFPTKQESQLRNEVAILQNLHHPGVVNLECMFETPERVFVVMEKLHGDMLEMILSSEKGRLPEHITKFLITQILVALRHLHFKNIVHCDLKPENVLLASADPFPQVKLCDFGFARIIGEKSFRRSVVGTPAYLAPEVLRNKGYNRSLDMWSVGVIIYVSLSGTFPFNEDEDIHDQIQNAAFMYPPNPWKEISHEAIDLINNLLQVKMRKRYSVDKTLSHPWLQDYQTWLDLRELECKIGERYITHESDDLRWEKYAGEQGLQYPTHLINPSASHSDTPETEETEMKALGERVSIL
Rad51 HR inh: blocks human Rad51 in homologous recombination | inhibition, % at 10 µM | hRad51 DNA strand exchange, fluorescence dequenching | actives 0.085% (n = 200,000) | Q06609;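 active = inhibition above 40% at the single screening dose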
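Material: Human Rad51 nucleoprotein filaments preassembled on unlabelled ssDNA | Also added: Labelled 47-mer dsDNA for strand exchange | Dosing: Single dose, 10 µM final compound | Schedule: 30-min compound preincubation and 15-min exchange, both room temperature | Technique: Fluorescence dequenching at 485/520 nm | Measure: Percent inhibition relative to plate controls and blanks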
ROMK mod: modulators of human ROMK potassium channel; Tet-inducible ROMK, thallium flux fluorescence; actives lie on both sides; actives 2% (n = 130,000); B-score at 10 µM; P48048; AID 1918;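 active = signal ratio slope over the read window, or its plate-corrected B-score, at least 3 SD from the plate mean, either direction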;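 also: B-score of the F/F0 ratio slope over 7 to 12 s after thallium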
KCC2 mod: modulates chloride dependent transport by human KCC2. B-score of Tl+ flux slope (higher = more flux/activation; lower = inhibition) at 10 µM. KCC2 cells, thallium flux FluoZin-2 fluorescence. Q9H2X9. AID 1456. actives 2.2% (n = 190,000);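 active = thallium flux slope and its plate-corrected score both differing from the plate sample mean at a set confidence after two filtering rounds, in either direction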;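 also: slope of fluorescence scaled to starting intensity during 10 to 20 s after thallium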
ROMK hit retest: human ROMK channel modulation, retest confirmation; normalized thallium flux (F/F0 slope) at 10 µM; actives 54% (n = 3,000); shares compounds with ROMK mod; ROMK thallium flux, fluorescence ratio; hits give low values; AID 1917;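 active = Flux at 10 µM at least 3 SD below or above vehicle control mean in one or both replicates; inconclusive = no clear call, values can overlap the other calls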
A number is an active result; i = inactive; ? = inconclusive; nt = no result given. In the library only some 3% were active in any assay of this set; here they are far more common.

SMILES | PKD1 inh | Rad51 HR inh | ROMK mod | KCC2 mod | ROMK hit retest
C/C(=N\NC(=O)CSc1nc(C)[nH]c1[N+](=O)[O-])c1ccc(F)cc1 | nt | i | nt | i | nt
O=C(COC(=O)c1ccc(Cl)nc1)c1ccc2c(c1)OCCO2 | i | i | -2.2 | i | i
O=C(CCC1CCCN(Cc2ccc3c(c2)CCO3)C1)NCc1ccc(F)c(F)c1 (stereo not given) | i | i | i | nt | nt
CN(C)S(=O)(=O)c1ccc(C(=O)NCc2nnc(SCC(=O)Nc3ccc(F)cc3)n2-c2ccc(F)cc2)cc1 | i | i | i | i | nt
CCC(C)Sc1nc2c(c(=O)[nH]c(=O)n2C)n1CC(O)COc1ccccc1C (stereo not given) | i | i | -3.5 | i | 0.066
Cn1c(C2CCCCC2)nc2c1c(=O)[nH]c(=O)n2Cc1ccccc1 | i | i | 3.2 | i | 0.098
CN(C)c1ccc(-c2nc3ccccc3n2C)cc1 | i | i | i | nt | nt
O=C(c1cccc2ccccc12)N1CCN(CC2CC=CCC2)CC1 (stereo not given) | i | i | -2.6 | nt | 0.059
O=C1NCCN/C1=C\C(=O)c1ccc(Br)cc1 | nt | i | nt | i | nt
Cc1cc2nc(-c3ccccc3)cc(=O)n2[nH]1 | nt | i | nt | i | nt
O=C(/C=C/c1c[nH]c2ccccc12)c1cccc2ccccc12 | i | i | nt | i | nt
O=C(C1CCCN(S(=O)(=O)c2cccc3nonc23)C1)N1CCN(c2ccccc2Cl)CC1 (stereo not given) | i | nt | i | i | nt
Cc1cc2c(cc1C)N(C(=O)CSc1nncn1C)C(C)(C)c1ssc(=S)c1-2 | i | i | -3.5 | i | 0.064
COc1cccc(C(=O)O/N=C(\C)c2cnccn2)c1 | i | nt | -3.6 | i | 0.064
CCOC(=O)c1sc2nc(N3CCOCC3)c3c(c2c1N)CCCC3 | i | i | nt | nt | nt
CC1=NN(c2ccccc2)C(=O)/C1=C/c1cccs1 | i | i | -3.4 | i | 0.048
Cc1ccc(C(=O)N2C(CC(=O)Nc3ccc(Cl)cc3)C(=O)NC3CCCCC32)cc1 (stereo not given) | i | i | nt | i | 0.067
C1CCN(c2nc(N3CCCCC3)nc(N3CCNCC3)n2)CC1 | i | i | -3 | i | 0.067
O=c1[nH]c2ccc(S(=O)(=O)NCCO)cc2[nH]1 | i | i | 1.5 | i | i
CCOC(=O)N1CCC(N2C(=O)c3ccccc3C2Nc2ccc(S(=O)(=O)N(CC)CC)cc2)CC1 (stereo not given) | i | nt | i | i | nt
CCc1ccc2[nH]c(=O)c(CN(CCN(C)C)C(=S)NCc3ccco3)cc2c1 | i | i | i | i | nt
CC(C)NC(=S)NNC(=O)C12CC3CC(CC(C3)C1)C2 | i | i | i | nt | nt
N#CC1=C(N)C2=CCCC[C@H]2[C@H](c2cccc(F)c2)C1(C#N)C#N | i | i | -2.5 | i | 0.053
CC1CCCN(C(=O)COC(=O)c2n[nH]c3ccccc23)C1 (stereo not given) | i | i | i | nt | nt
COCc1nnc(NC(=O)c2ccc(S(=O)(=O)N3CCCc4ccccc43)cc2)o1 | i | i | i | i | nt
SMILES | PKD1 inh | Rad51 HR inh | ROMK mod | KCC2 mod | ROMK hit retest
CC(C)=NNc1nc2c(c(=O)[nH]c(=O)n2C)n1CCc1ccccc1 | i | i | -1.7 | nt | i
Cc1cc(C)c2nc(NNC(=O)c3cc(=O)c4ccccc4o3)sc2c1 | i | nt | nt | i | nt
O=C(Nc1cccc(N=Cc2cc(Cl)cc(Br)c2O)c1)c1ccco1 | i | i | 4.1 | i | 0.11
Cc1cc(/C=N/n2cnnc2)c(C)n1-c1ccc(Cl)cc1 | i | i | nt | i | nt
C=CCOC(=O)C1C(=O)CC(C)(O)C(C(=O)OCC=C)C1c1ccc(OC)cc1 (stereo not given) | i | i | 1.17 | nt | i
COc1cccc(/C=C/C(=O)c2c(O)cc(C)oc2=O)c1O | i | i | -5.9 | i | 0.057
Cc1ccc(-n2ncc(C(=O)Nc3cc(Cl)cc(Cl)c3)c2C2CCNCC2)cc1C | i | i | -6.12 | i | 0.0479
N#C/C(=C(/O)CN1CCCC1)c1nc(-c2ccccc2)cs1 | nt | i | nt | i | nt
COC(=O)c1ccc(-c2sc3nc(N4CCOCC4)c4c(c3c2N)CCCC4)o1 | i | i | -4.29 | i | 0.0582
O=C(CN(C1CCCCC1)C1CCCCC1)N1CCc2ccccc2C1 | i | i | i | i | nt
Oc1[nH]c2ccccc2c1N=Nc1ccc(F)cc1 | i | i | nt | i | nt
